“Also recorded” adds a separate entry of the source. Starred links: 1 amine or outer side, 2 acyl side, 3 side chain; linkers in the order of their positions; H or OH if unused. Non-standard residues stand in square brackets, D forms with d. Residues, ends and D or L forms follow the SMILES beside them. Groups on a side chain read outwards from the residue. *: point of attachment. Acryloyl(3-(3-pyridyl),E) = O=C(/C=C/c1cccnc1)*; X2 = O=C(CN1CCCN2CCN(CCCN(CP(=O)(O)O)CC2)CC1)*; X1 = O=C(Cc1ccc(N[*:1])cc1)[*:2]; Aad = N[C@@H](CCCC(=O)O)C(=O)O; NH(2-Me-phenyl) = Cc1ccccc1N*; PEG4 = NCCOCCOCCOCCOCCC(=O)O; Ac6c = NC1(C(=O)O)CCCCC1; CO = O=C([*:1])[*:2]
Tests used:
[1] = target: VLA-4 (integrin α4β1) on BPRα cells (Mus musculus, UniProt P09055+Q00651); assay: Saturation binding of [64Cu]-LLP2A to BPRα cells; details: normalized to cellular protein, triplicate
BPR cells (VLA-4−) [2] = assay: Saturation binding of [64Cu]-LLP2A to BPR cells; parameters: species or system mouse
BPR cells (VLA-4−) [3] = assay: [64Cu]-LLP2A internalization assay, BPR cells; assay type: cell-based, mouse; details: 15 min - 4 h at 37°C
Procedure, shortened: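 Cells (1 x 10^5/well, seeded 24 h) were held in DMEM/1% BSA/1 mM Mn2+. Blocked wells first had 10 μg unlabelled PEG4 peptide for 15 min at 37°C. Each well then received 0.44 MBq radiotracer (3.43 MBq/nmol) at 37°C for 15 min, 2 h or 4 h. Surface activity was stripped with 20 mM sodium acetate pH 4.0 (10 min). Lysates were γ-counted, corrected for background, block and decay, and normalised to protein; n=3.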

[4] = Biodistribution in BPR tumor-bearing mice; assay type: in vivo, C57BL/6 mice; details: both, C57BL/6, mouse, iv, 7.4 MBq, total radioactivity
Procedure, shortened: (§1)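 Male and female C57BL/6 mice (4–6 weeks old) carried s.c. right-flank tumours from 5 x 10^5 cells in an equal volume of Matrigel. They received 7.4 MBq radiotracer (57.2 MBq/nmol) via lateral tail vein and were euthanised right after 24 h imaging (n=6; 3m/3f). Tissues and tumour were weighed and γ-counted. %IA/g was decay-corrected against an injected-dose standard.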

[5] = Biodistribution in BPRα tumor-bearing mice; assay type: in vivo, C57BL/6 mice; details: both, C57BL/6, mouse, iv, 7.4 MBq, total radioactivity
Procedure, shortened: as §1

s.c. BPR and BPRα tumors = assay: PET/CT imaging of BPR and BPRα tumor models; assay type: in vivo, C57BL/6 mice
Procedure, shortened: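 Mice bore s.c. flank tumours (5 x 10^5 cells plus Matrigel; n=9 per line, 3m/6f) and received 7.4 MBq radiotracer i.v. (57.2 MBq/nmol). Under 2% isoflurane, static 10-min PET/CT scans were taken at 4 and 24 h and reconstructed by OSEM-3D. ROIs were drawn on CT. SUV = activity concentration x body weight/injected dose. Tumour-to-muscle SUV ratios were derived.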

[6] = tested on: B16F10 melanoma cells (VLA-4+); details: previously reported; cited from earlier work
[7] = previously demonstrated, cited from earlier work

VLA-4 (integrin α4β1) on BPRα cells, sequence (Q00651 41-1039): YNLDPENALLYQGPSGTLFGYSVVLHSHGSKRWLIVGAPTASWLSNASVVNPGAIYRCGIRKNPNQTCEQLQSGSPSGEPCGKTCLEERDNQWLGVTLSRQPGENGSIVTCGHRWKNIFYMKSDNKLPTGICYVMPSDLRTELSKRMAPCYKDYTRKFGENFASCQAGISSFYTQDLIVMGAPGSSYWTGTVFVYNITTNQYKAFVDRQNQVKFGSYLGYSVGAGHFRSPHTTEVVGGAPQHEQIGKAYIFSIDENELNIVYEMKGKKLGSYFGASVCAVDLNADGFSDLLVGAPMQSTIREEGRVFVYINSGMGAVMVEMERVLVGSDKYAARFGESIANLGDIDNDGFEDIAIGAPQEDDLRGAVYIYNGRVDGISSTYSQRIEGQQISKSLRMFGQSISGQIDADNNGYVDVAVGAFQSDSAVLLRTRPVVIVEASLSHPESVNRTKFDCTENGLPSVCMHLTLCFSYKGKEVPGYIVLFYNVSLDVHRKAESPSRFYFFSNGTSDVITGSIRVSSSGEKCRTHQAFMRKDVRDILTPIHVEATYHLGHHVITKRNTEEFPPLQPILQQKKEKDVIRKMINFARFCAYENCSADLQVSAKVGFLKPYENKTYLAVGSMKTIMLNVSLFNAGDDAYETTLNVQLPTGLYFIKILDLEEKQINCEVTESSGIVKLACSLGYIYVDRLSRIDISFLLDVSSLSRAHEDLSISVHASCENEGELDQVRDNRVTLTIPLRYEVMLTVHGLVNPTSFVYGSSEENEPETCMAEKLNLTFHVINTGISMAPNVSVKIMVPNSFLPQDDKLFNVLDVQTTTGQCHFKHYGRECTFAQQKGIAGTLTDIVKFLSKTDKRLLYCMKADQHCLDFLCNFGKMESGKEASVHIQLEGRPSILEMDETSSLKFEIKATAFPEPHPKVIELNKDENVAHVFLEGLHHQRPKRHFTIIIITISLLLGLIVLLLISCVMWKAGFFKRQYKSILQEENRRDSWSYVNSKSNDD
VLA-4 (integrin α4β1) on BPRα cells, sequence (P09055 21-798): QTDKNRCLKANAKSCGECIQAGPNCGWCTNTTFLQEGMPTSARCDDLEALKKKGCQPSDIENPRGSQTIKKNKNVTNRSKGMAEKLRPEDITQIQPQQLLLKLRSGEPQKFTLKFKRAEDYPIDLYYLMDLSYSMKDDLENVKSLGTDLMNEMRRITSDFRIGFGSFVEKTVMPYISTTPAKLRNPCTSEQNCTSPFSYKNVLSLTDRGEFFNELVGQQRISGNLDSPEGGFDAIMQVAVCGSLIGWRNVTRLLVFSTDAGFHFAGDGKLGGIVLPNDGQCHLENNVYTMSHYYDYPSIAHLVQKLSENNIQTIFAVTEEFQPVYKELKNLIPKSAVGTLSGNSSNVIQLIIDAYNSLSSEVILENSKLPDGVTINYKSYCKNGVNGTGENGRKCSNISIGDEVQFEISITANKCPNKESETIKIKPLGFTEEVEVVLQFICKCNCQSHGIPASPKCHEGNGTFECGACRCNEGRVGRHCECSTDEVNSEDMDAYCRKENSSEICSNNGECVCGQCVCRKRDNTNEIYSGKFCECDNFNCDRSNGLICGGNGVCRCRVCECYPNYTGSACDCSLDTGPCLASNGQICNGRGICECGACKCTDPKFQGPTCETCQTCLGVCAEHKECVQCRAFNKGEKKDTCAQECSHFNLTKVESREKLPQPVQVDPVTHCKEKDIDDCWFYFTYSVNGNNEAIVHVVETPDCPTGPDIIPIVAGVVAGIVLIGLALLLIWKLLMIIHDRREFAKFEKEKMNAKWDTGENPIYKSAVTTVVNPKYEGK

With `Cc1ccccc1NC(=O)Nc1ccc(CC(=O)N[C@@H](CCCCNC(=O)/C=C/c2cccnc2)C(=O)N[C@@H](CCCC(=O)O)C(=O)NC2(C(=O)N[C@@H](CCCCNC(=O)CCOCCOCCOCCOCCNC(=O)CN3CCCN4CCN(CCCN(CP(=O)(O)O)CC4)CC3)C(N)=O)CCCCC2)cc1` [[^64Cu]-LLP2A, [^64Cu]-CB-TE1A1P-PEG4-LLP2A, metal not drawn] ({NH(2-Me-phenyl)-CO}-[X1]K(Acryloyl(3-(3-pyridyl),E))[Aad][Ac6c]K([PEG4-X2])-NH2; N-terminus and C-terminus assumed) the Bmax [1] was 145 ± 8.8 fmol/mg, the “binding to BPR cells (saturation binding)” value (BPR cells (VLA-4−) [2]; 1-100 nM tracer, on ice 2 h, blocked with LLP2A-PEG4) was “indeterminate binding; also recorded: no saturation occurs” and the Bmax (BPR cells (VLA-4−) [2]; model fit poor, R^2=0.0002) was “not interpretable”. For the same compound, the internalization (BPR cells (VLA-4−) [3]) was “undetectable”, the tissue uptake at 24 h ([4]; spleen) was 8.1 ± 4.4 %ID/g and the tissue uptake at 24 h ([4]; thymus) was 3.5 ± 0.9 %ID/g. For the same compound, the tissue uptake at 24 h ([4]; tumor) was 1.7 ± 0.2 %ID/g, the tissue uptake at 24 h ([5]; bone marrow) was 1.6 ± 0.5 %ID/g and the tissue uptake at 24 h ([5]; spleen) was 6 ± 1.9 %ID/g. The tissue uptake at 24 h ([5]; thymus) was 4.2 ± 4 %ID/g, the tissue uptake at 24 h ([5]; tumor) was 2.8 ± 0.2 %ID/g and the “tumor uptake in BPRα relative to BPR (PET/CT)” value (s.c. BPR and BPRα tumors; 4h post-injection, 7.4 MBq i.v., n=9 each, p=0.0021) was “significant increase”. For the same compound, the “tumor-to-muscle ratio of BPRα vs. BPR (PET/CT SUV)” value (s.c. BPR and BPRα tumors; 4h post-injection, n=9, p=0.0005) was “significantly greater”, the “BPRα tumor uptake (PET/CT)” value (s.c. BPR and BPRα tumors; 24h post-injection, n=9) was “remained detectable” and the Bmax [6] was 300 ± 4.5 fmol/mg. The “stability in human serum” value ([7]; human serum) was “stability in human serum” and the “binding of the conjugate to plasma proteins” value [7] was “negligible”.
